# Activity calls are given as the source filed them. The calls are words filed in the database; no cut-off is given here.
# Experiments:
# [1] = molecular target: T1, Botulinum neurotoxin type A (Clostridium botulinum, UniProt P0DPI0); assay: Inhibition of Clostridium botulinum BoNT/A light chain (1 to 425 amino acids) by FRET method
# In short: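 Recombinant truncated light chain (residues 1–425) at 37 nM, incubated with SNAPtide, a 13mer SNAP-25 pseudosubstrate carrying a FITC fluorophore and a DABCYL quencher. Cleavage read as FRET fluorescence.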
# [2] = Cytotoxicity against human induced pluripotent stem cell-derived neurons at 1 mM; conditions: induced pluripotent stem cell-derived neuron, 1000 µM
# [3] = molecular target: Botulinum neurotoxin type A (Clostridium botulinum) (UniProt P0DPI0); conditions: Hall A hyper
# [4] = molecular target: T1, Botulinum neurotoxin type A; assay: Inhibition of Clostridium botulinum BoNT/A light chain (1 to 425 amino acids) by LC-MS analysis
# [5] = molecular target: Botulinum neurotoxin type A (Clostridium botulinum) (UniProt P0DPI0); conditions: Hall A hyper; remark: listed apart in the source
# [6] = Cytotoxicity against human induced pluripotent stem cell-derived neurons at 150 uM; conditions: induced pluripotent stem cell-derived neuron
# [7] = molecular target: T1, Botulinum neurotoxin type A; set-up: species or system Hall A hyper
# [8] = Cytotoxicity against human induced pluripotent stem cell-derived neurons at 200 uM; conditions: induced pluripotent stem cell-derived neuron
# [9] = molecular target: Botulinum neurotoxin type A (Clostridium botulinum) (UniProt P0DPI0); conditions: Hall A hyper; remark: listed apart in the source
# Chain of Botulinum neurotoxin type A (Clostridium botulinum) (P0DPI0 2-448 limits assumed): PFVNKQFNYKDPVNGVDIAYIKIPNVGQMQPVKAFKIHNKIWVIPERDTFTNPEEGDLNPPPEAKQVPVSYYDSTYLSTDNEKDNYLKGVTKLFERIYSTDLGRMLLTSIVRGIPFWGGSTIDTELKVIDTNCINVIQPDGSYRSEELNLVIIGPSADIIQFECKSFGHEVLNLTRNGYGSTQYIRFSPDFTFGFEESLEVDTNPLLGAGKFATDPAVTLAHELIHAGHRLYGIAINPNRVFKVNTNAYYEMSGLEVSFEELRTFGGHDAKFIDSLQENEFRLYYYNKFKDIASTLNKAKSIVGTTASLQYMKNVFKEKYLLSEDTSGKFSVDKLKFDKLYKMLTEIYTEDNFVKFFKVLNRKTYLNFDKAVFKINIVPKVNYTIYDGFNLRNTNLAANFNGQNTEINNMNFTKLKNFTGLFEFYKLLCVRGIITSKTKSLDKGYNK
# T1 sequence (P0DPI0 2-448 limits assumed): as above
smiles,measurement,setting,value
O=C(CC(CCOCC12CC3CC(CC(Br)(C3)C1)C2)c1ccc(Cl)cc1Cl)NO (stereo not drawn),IC50,[1],13 µM
O=C(CC(CCOCCc1ccc(F)cc1)c1ccc(Cl)cc1Cl)NOC(=O)NCc1ccccc1 (stereo not drawn),Activity,[2],Toxic
same,inhibition,[3],inactive
COc1cc(F)ccc1NC(=O)CC(CC(=O)NO)c1ccc(Cl)cc1Cl (stereo not drawn),IC50,[1],1.1 µM
same,Ki,[4],1 µM
O=C(CC(CCOCc1ccccc1)c1ccc(Cl)cc1Cl)NOC(=O)NCc1ccccc1 (stereo not drawn),Activity,[2],Toxic
same,inhibition,[3],inactive
O=C(/C=C/c1ccc(Cl)cc1Cl)NOC(=O)NCc1ccccc1,inhibition,[5],inactive
same,Activity,[6],Toxic
O=C(CC(CCOCc1ccccc1)c1ccc(Cl)cc1Cl)NO (stereo not drawn),IC50,[1],2.9 µM
O=C(CC(CC(=O)NCCC1CC1)c1ccc(Cl)cc1Cl)NO (stereo not drawn),IC50,[1],9.2 µM
O=C(CC(CCOCC12CC3CC(CC(Br)(C3)C1)C2)c1ccc(Cl)cc1Cl)NOC(=O)NCc1ccccc1 (stereo not drawn),EC50,[7],> 1000 µM
O=C(CC(CCO)c1ccc(Cl)cc1Cl)NO (stereo not drawn),Activity,[8],Non-toxic
O=C(CC(CCOCCc1ccc(F)cc1)c1ccc(Cl)cc1Cl)NO (stereo not drawn),IC50,[1],0.97 µM
same,Ki,[4],2.1 µM
O=C(CC(CC(=O)Nc1ccc(Br)cc1)c1ccc(Cl)cc1Cl)NOC(=O)NCc1ccccc1 (stereo not drawn),EC50,[7],198 µM
Cc1ccccc1NC(=O)CC(CC(=O)NO)c1ccc(Cl)cc1Cl (stereo not drawn),IC50,[1],2 µM
C=CCOCCC(CC(=O)NO)c1ccc(Cl)cc1Cl (stereo not drawn),IC50,[1],5.4 µM
O=C(CC(CC(=O)Nc1ccc(Br)cc1)c1ccc(Cl)cc1Cl)NO (stereo not drawn),IC50,[1],6.4 µM
O=C(CC(CCO)c1ccc(Cl)cc1Cl)NOC(=O)NCc1ccccc1 (stereo not drawn),inhibition,[9],Active
COc1ccc(CCNC(=O)CC(CC(=O)NO)c2ccc(Cl)cc2Cl)cc1 (stereo not drawn),IC50,[1],6.7 µM
Cc1ccccc1NC(=O)CC(CC(=O)NOC(=O)NCc1ccccc1)c1ccc(Cl)cc1Cl (stereo not drawn),EC50,[7],209 µM
O=C(CC(CC(=O)NCCc1ccc(F)cc1)c1ccc(Cl)cc1Cl)NO (stereo not drawn),IC50,[1],2.6 µM
